# Experimental data pooled from the literature.
# Lines come from different studies, so protocols differ.
# CA12: Carbonic anhydrase 12 (CA12, Homo sapiens, UniProt O43570)
# SLC6A3: Sodium-dependent dopamine transporter (SLC6A3, Homo sapiens, UniProt Q01959)
# DRD3: D(3) dopamine receptor (DRD3, Homo sapiens, UniProt P35462)
SMILES,target,read-out,action,method,setting,quantity,value
OCc1ccccc1O[C@@H]1O[C@H](CO)[C@@H](O)[C@H](O)[C@H]1O,"Taste receptor type 2 member 16 (TAS2R16, Homo sapiens, UniProt Q9NYV7)",inositol phosphate,agonist,TR-FRET,,EC50,13000 µM
C#CCNC(=O)c1ccc(=O)oc1,CA12,enzyme activity,inhibitor,stopped-flow,,Ki,68.1 µM
CCOC(=O)[C@@]12C[C@@H]1[C@@H](n1ccc3c(NCCCCCc4ccccc4)nc(C#Cc4ccccc4)nc31)[C@H](O)[C@@H]2O,SLC6A3,ligand displacement,,radioligand,,Ki,1.9 µM
Cc1[nH]c(C)c(S(=O)(=O)Nc2ccc(C3CC3)c(Cl)c2)c1C(=O)N1CCC(F)(F)C1,DRD3,β-arrestin recruitment,antagonist,,,IC50,13 µM
N#C[C@@]12C[C@@H]1[C@@H](n1cnc3c(Nc4ccccc4)nc(C#Cc4ccc(Cl)s4)nc31)[C@H](O)[C@@H]2O,SLC6A3,ligand displacement,,radioligand,,Ki,1.5 µM
O=C(NCc1cn(-c2ccccc2)nn1)c1ccc(=O)oc1,CA12,enzyme activity,inhibitor,stopped-flow,,Ki,62 µM
NCC(=O)O,"Glutamate NMDA receptor; GRIN1/GRIN2B (GRIN1/GRIN2B, Homo sapiens, UniProt Q05586+Q13224)",ion current,agonist,two-electrode voltage clamp,oocytes,EC50,0.32 µM
CNC(=O)[C@@]12C[C@@H]1[C@@H](n1cnc3c(Nc4ccccc4)nc(C#Cc4ccc(Cl)s4)nc31)[C@H](O)[C@@H]2O,SLC6A3,ligand displacement,,radioligand,,Ki,1.6 µM
Cc1[nH]c(C)c(S(=O)(=O)Nc2ccc(C(F)(F)F)c(Cl)c2)c1C(=O)N1CC[C@@H](F)C1,DRD3,G protein activation,antagonist,BRET,,IC50,1 µM
O=C(Oc1ccc(Br)cc1)c1ccc(=O)oc1,CA12,enzyme activity,inhibitor,stopped-flow,,Ki,0.91 µM
OC[C@@]12C[C@@H]1[C@@H](n1cnc3c(N[C@@H](C4CCC4)C4CC4)nc(C#Cc4ccc(Cl)s4)nc31)[C@H](O)[C@@H]2O,SLC6A3,ligand displacement,,radioligand,,Ki,0.89 µM
COc1ccc(OC(=O)c2ccc(=O)oc2)cc1,CA12,enzyme activity,inhibitor,stopped-flow,,Ki,1.65 µM
N#CC[C@@]12C[C@@H]1[C@@H](n1cnc3c(NC4CC4)nc(C#Cc4ccc(Cl)s4)nc31)[C@H](O)[C@@H]2O,SLC6A3,ligand displacement,,radioligand,,EC50,0.2 µM
Cc1[nH]c(C)c(S(=O)(=O)Nc2ccc(C(F)(F)F)c(Cl)c2)c1C(=O)N1C[C@@H](F)[C@H](F)C1 (relative stereo),DRD3,G protein activation,antagonist,BRET,,IC50,0.58 µM
CNC(=O)[C@@]12C[C@@H]1[C@@H](n1cnc3c(NCc4cccc(Cl)c4)nc(C#Cc4ccc(Cl)s4)nc31)[C@H](O)[C@@H]2O,SLC6A3,ligand displacement,,radioligand,,Ki,1.6 µM
Cc1[nH]c(C)c(S(=O)(=O)Nc2ccc(C(F)(F)F)c(Cl)c2)c1C(=O)N1CCN(C(=O)OC(C)(C)C)CC1,DRD3,G protein activation,antagonist,BRET,,IC50,29 µM
Cc1ccc(-n2cc(CNC(=O)c3ccc(=O)oc3)nn2)cc1,CA12,enzyme activity,inhibitor,stopped-flow,,Ki,57.8 µM
Cc1ccc(NS(=O)(=O)c2c(C)[nH]c(C)c2C(=O)N2CCC2)cc1Cl,DRD3,β-arrestin recruitment,antagonist,,,IC50,35 µM
O=C(Oc1ccccc1)c1ccc(=O)oc1,CA12,enzyme activity,inhibitor,stopped-flow,,Ki,65.7 µM
CNc1nc(I)nc2c1ncn2[C@H]1[C@H](O)[C@H](O)[C@]2(CC#N)C[C@H]12,SLC6A3,ligand displacement,,radioligand,,EC50,> 10 µM
CCN(C)C(=O)c1c(C)[nH]c(C)c1S(=O)(=O)Nc1ccc(C(F)(F)F)c(Cl)c1,DRD3,G protein activation,antagonist,BRET,,IC50,13 µM
Cc1c(Cl)c(=O)oc2cc(OCCCCSC#N)ccc12,CA12,enzyme activity,inhibitor,stopped-flow,,Ki,0.0591 µM
Cc1[nH]c(C)c(S(=O)(=O)Nc2ccc(C(F)(F)F)c(Cl)c2)c1C(=O)O,DRD3,G protein activation,antagonist,BRET,,IC50,19 µM
C#CCOC(=O)c1ccc(=O)oc1,CA12,enzyme activity,inhibitor,stopped-flow,,Ki,76.3 µM
CCOC(=O)[C@@]12C[C@@H]1[C@@H](n1cnc3c(NCCCCCc4ccccc4)nc(I)nc31)[C@H](O)[C@@H]2O,SLC6A3,ligand displacement,,radioligand,,Ki,1.6 µM
COc1cc(C(F)(F)F)c(Cl)cc1NS(=O)(=O)c1c(C)[nH]c(C)c1C(=O)N1CCC(F)(F)C1,DRD3,β-arrestin recruitment,antagonist,,,IC50,7.2 µM
O=C(OC1CCCCC1)c1ccc(=O)oc1,CA12,enzyme activity,inhibitor,stopped-flow,,Ki,3.12 µM
